Laboratory results: ChEMBL document CHEMBL4257595, “Improving the Selectivity of PACE4 Inhibitors through Modifications of the P1 Residue” (J Med Chem, 2018)
Calls of active or inactive are those of the source. The calls are words filed in the database; no cut-off is given here. Square brackets hold non-standard residues; d marks the D form. Peptide text beside a SMILES is read from it. * marks the point of attachment. NH(4-amidinobenzyl) = N=C(N)c1ccc(CN*)cc1

Assays:
[1] = molecular target: T1, Proprotein convertase subtilisin/kexin type 6 (Homo sapiens, UniProt P29122); test: Inhibition of recombinant human PACE4 using pGlu-Arg-Thr-Lys-Arg-AMC peptide as substrate by spectrofluorometry
T1 sequence (P29122 whole entry): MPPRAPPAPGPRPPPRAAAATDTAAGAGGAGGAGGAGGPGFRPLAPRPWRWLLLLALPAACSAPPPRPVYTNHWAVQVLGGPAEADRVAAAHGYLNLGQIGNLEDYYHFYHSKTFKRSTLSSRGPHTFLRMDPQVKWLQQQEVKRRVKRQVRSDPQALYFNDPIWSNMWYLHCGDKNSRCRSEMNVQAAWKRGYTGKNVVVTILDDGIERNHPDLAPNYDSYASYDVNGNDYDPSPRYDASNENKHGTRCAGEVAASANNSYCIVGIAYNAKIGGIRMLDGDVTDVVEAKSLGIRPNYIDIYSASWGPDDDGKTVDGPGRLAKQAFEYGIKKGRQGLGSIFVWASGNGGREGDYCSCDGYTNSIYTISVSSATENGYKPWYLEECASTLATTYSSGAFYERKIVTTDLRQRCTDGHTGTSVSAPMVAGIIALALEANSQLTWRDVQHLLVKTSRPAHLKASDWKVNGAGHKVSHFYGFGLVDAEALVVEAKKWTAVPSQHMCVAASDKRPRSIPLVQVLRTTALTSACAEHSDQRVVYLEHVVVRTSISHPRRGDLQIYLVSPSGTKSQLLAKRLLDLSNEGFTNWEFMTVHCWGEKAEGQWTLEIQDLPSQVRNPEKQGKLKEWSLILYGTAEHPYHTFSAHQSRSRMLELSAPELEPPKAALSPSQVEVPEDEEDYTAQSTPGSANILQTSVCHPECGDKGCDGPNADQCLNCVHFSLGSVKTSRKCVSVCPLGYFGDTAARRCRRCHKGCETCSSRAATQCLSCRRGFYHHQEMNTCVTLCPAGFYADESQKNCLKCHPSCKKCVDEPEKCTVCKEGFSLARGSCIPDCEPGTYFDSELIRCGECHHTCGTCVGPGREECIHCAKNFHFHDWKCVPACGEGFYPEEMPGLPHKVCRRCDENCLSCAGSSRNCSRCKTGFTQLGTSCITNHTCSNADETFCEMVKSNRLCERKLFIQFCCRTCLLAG

Furin = Furin (Homo sapiens, UniProt P09958); test: Inhibition of recombinant human furin using pGlu-Arg-Thr-Lys-Arg-AMC peptide as substrate by spectrofluorometry
Chain of Furin (P09958 whole entry): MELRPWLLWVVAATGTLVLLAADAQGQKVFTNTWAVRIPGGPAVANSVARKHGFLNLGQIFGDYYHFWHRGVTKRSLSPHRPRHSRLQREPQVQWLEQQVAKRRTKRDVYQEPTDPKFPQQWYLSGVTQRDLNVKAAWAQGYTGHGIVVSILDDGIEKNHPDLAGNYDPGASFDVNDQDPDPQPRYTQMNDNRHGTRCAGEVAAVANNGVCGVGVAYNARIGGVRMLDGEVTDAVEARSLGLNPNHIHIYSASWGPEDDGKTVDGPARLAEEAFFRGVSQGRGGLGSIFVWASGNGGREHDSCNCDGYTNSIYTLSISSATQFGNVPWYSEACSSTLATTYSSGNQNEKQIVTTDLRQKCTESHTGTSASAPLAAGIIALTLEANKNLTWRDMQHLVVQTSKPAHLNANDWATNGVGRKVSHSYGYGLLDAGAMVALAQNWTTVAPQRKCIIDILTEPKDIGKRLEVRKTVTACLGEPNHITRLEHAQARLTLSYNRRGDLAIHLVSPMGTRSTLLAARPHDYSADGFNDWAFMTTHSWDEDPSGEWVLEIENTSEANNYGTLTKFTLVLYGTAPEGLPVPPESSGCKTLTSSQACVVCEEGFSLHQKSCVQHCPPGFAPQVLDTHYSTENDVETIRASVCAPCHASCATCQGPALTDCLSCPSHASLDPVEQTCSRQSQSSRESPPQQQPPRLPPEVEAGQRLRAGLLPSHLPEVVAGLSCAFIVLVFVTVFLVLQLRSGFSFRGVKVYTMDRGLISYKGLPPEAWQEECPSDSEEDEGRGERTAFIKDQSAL
Outline: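 Recombinant human furin at 0.54 nM (Km 5.040 µM) in 100 mM Hepes pH 7.5, 1 mM CaCl2, 1 mM β-mercaptoethanol and 1.8 mg/mL BSA. Substrate pGlu-RTKR-AMC at 100 µM per well. Fluorescence read at ex 370 / em 460 nm. Ki derived by Cheng-Prusoff.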

Homo sapiens = organism: Homo sapiens; test: Selectivity ratio of Ki for recombinant human furin to Ki for recombinant human PACE4
Outline: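 Ratio of Ki values. Furin Ki measured at 0.54 nM enzyme in Hepes pH 7.5; PACE4 Ki measured at 20.18 nM enzyme in Bis-Tris pH 6.5. Both used 100 µM pGlu-RTKR-AMC with fluorescence at ex 370 / em 460 nm, and Ki came from Cheng-Prusoff (Morrison's equation for one PACE4 value).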

DU-145 [2] = test: Antiproliferative activity against human DU145 cells after 72 hrs by MTT assay; assay type: functional, cell-based
Outline: (§1)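 MTT proliferation read-out. DU145 cultured in RPMI-1640 with 5% FBS; LNCaP cultured in RPMI-1640 with 10% FBS. IC50 calculated from dose-response curves.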

LNCaP [3] = test: Antiproliferative activity against human LNCAP cells after 72 hrs by MTT assay; assay type: functional, cell-based; outline: as §1
[4] = Drug uptake in human DU145 cells at 1 uM after 48 hrs using FITC-labeled compounds by propidium iodide/ trypan blue-dual staining based flow cytometry; assay type: ADME, cell-based; conditions: du-145, 1 h, in the assay text read “1 hr” for “48 hrs”
Outline: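 DU145 cells plated at 200000 per 100 mm dish and grown 48 h at 37 °C. FITC-labelled analogue added at 1 µM for 1 h at 37 °C. Cells harvested with 0.05% trypsin and washed in PBS. PI added at 10 µg/mL final just before acquisition. A parallel set was quenched with 0.04% trypan blue. Flow cytometry on ≥10000 events with 488/638 nm lasers.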

[5] = Half life in human plasma; assay type: ADME, cell-free
DU-145 [6] = test: Antiproliferative activity against human DU145 cells at <150 uM after 72 hrs by MTT assay; assay type: functional, cell-based
Outline: (§2)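 Doses tested up to 150 µM. MTT read-out on DU145 (RPMI-1640, 5% FBS) or LNCaP (RPMI-1640, 10% FBS).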

LNCaP [7] = test: Antiproliferative activity against human LNCAP cells at <150 uM after 72 hrs by MTT assay; assay type: functional, cell-based; outline: as §2
[8] = Homo sapiens, DU-145, 72 h, read-out: IC50
[9] = Homo sapiens, LNCaP, 72 h, read-out: IC50

Compound	Ki [1]	Ki (Furin)	Ratio Ki (Homo sapiens)	IC50 (DU-145 [2]; [8])	IC50 (LNCaP [3]; [9])	also measured
CC(=O)N[C@H](CC(C)C)C(=O)N[C@@H](CC(C)C)C(=O)N[C@@H](CC(C)C)C(=O)N[C@@H](CC(C)C)C(=O)N[C@@H](CCCNC(=N)N)C(=O)N[C@H](C(=O)N[C@@H](CCCCN)C(=O)NC/C=C/CNC(=N)N)C(C)C	13 nM	38 nM	3	40000 nM	210000 nM	–
CC(=O)N[C@H](CC(C)C)C(=O)N[C@@H](CC(C)C)C(=O)N[C@@H](CC(C)C)C(=O)N[C@@H](CC(C)C)C(=O)N[C@@H](CCCNC(=N)N)C(=O)N[C@H](C(=O)N[C@@H](CCCCN)C(=O)NCc1ccc(C(=N)N)cc1)C(C)C (Ac-[dL]LLLRVK-{NH(4-amidinobenzyl)})	–	–	2	–	–	–
CC(C)C[C@H](NC(=O)[C@H](CC(C)C)NC(=O)[C@H](CC(C)C)NC(=O)[C@@H](CC(C)C)NC(=O)CCN)C(=O)N[C@@H](CCCNC(=N)N)C(=O)N[C@H](C(=O)N[C@@H](CCCCN)C(=O)NCc1ccc(C(=N)N)cc1)C(C)C	–	–	–	–	–	Drug uptake [4]: Active
Ac-LLLLRVKR-NH2	–	–	–	25000 nM	45000 nM	half-life [5]: 1.7 h
CC(=O)N[C@H](CC(C)C)C(=O)N[C@@H](CC(C)C)C(=O)N[C@@H](CC(C)C)C(=O)N[C@@H](CC(C)C)C(=O)N[C@@H](CCCNC(=N)N)C(=O)N[C@H](C(=O)N[C@@H](CCCCN)C(=O)NCc1ccc(C(=N)N)nc1)C(C)C	2.6 nM	21.5 nM	8	130000 nM	140000 nM	–
CC(=O)N[C@H](CC(C)C)C(=O)N[C@@H](CC(C)C)C(=O)N[C@@H](CC(C)C)C(=O)N[C@@H](CC(C)C)C(=O)N[C@@H](CCCNC(=N)N)C(=O)N[C@H](C(=O)N[C@@H](CCCCN)C(=O)NCC#CCNC(=N)N)C(C)C	32 nM	60 nM	2	110000 nM	125000 nM	–
CC(=O)N[C@H](CC(C)C)C(=O)N[C@@H](CC(C)C)C(=O)N[C@@H](CC(C)C)C(=O)N[C@@H](CC(C)C)C(=O)N[C@@H](CCCNC(=N)N)C(=O)N[C@H](C(=O)N[C@@H](CCCCN)C(=O)NCCc1ccc(C(=N)N)cc1)C(C)C	17 nM	41 nM	2	80000 nM	80000 nM	–
CC(=O)N[C@H](CC(C)C)C(=O)N[C@@H](CC(C)C)C(=O)N[C@@H](CC(C)C)C(=O)N[C@@H](CC(C)C)C(=O)N[C@@H](CCCNC(=N)N)C(=O)N[C@H](C(=O)N[C@@H](CCCCN)C(=O)NCc1ccc(C(=N)N)c(N)c1)C(C)C	14 nM	60 nM	4	61000 nM	58000 nM	–
CC(=O)N[C@H](CC(C)C)C(=O)N[C@@H](CC(C)C)C(=O)N[C@@H](CC(C)C)C(=O)N[C@@H](CC(C)C)C(=O)N[C@@H](CCCNC(=N)N)C(=O)N[C@H](C(=O)N[C@@H](CCCCN)C(=O)N[C@@H](CCCNC(=N)N)C(N)=O)C(C)C	–	–	32	–	–	–
CC(=O)N[C@H](CC(C)C)C(=O)N[C@@H](CC(C)C)C(=O)N[C@@H](CC(C)C)C(=O)N[C@@H](CC(C)C)C(=O)N[C@@H](CCCNC(=N)N)C(=O)N[C@H](C(=O)N[C@@H](CCCCN)C(=O)NCc1ccc2c(N)noc2c1)C(C)C	500 nM	614 nM	1	–	–	IC50 (DU-145 [2]; du-145): Nd(Insoluble); IC50 (LNCaP [3]; lncap): Nd(Insoluble)
CC(C)C[C@H](NC(=O)[C@H](CC(C)C)NC(=O)[C@H](CC(C)C)NC(=O)[C@@H](CC(C)C)NC(=O)CCN)C(=O)N[C@@H](CCCNC(=N)N)C(=O)N[C@H](C(=O)N[C@@H](CCCCN)C(=O)NCc1ccc(C(=N)N)nc1)C(C)C	–	–	–	–	–	Drug uptake [4]: Active
CC(=O)N[C@H](CC(C)C)C(=O)N[C@@H](CC(C)C)C(=O)N[C@@H](CC(C)C)C(=O)N[C@@H](CC(C)C)C(=O)N[C@@H](CCCNC(=N)N)C(=O)N[C@H](C(=O)N[C@@H](CCCCN)C(=O)N[C@H](CO)CCCNC(=N)N)C(C)C	190 nM	250 nM	–	–	–	Activity (DU-145 [6]): inactive; Activity (LNCaP [7]): inactive
CC(=O)N[C@H](CC(C)C)C(=O)N[C@@H](CC(C)C)C(=O)N[C@@H](CC(C)C)C(=O)N[C@@H](CC(C)C)C(=O)N[C@@H](CCCNC(=N)N)C(=O)N[C@H](C(=O)N[C@@H](CCCCN)C(=O)NCc1ccc2c(N)n[nH]c2c1)C(C)C	700 nM	825 nM	1	–	–	IC50 (DU-145 [2]; du-145): Nd(Insoluble); IC50 (LNCaP [3]; lncap): Nd(Insoluble)
CC(=O)N[C@H](CC(C)C)C(=O)N[C@@H](CC(C)C)C(=O)N[C@@H](CC(C)C)C(=O)N[C@@H](CC(C)C)C(=O)N[C@@H](CCCNC(=N)N)C(=O)N[C@H](C(=O)N[C@@H](CCCCN)C(=O)NCc1ccc(C(=N)N)c(O)c1)C(C)C	53 nM	240 nM	5	50000 nM	113000 nM	–
CC(=O)N[C@H](CC(C)C)C(=O)N[C@@H](CC(C)C)C(=O)N[C@@H](CC(C)C)C(=O)N[C@@H](CC(C)C)C(=O)N[C@@H](CCCNC(=N)N)C(=O)N[C@H](C(=O)N[C@@H](CCCCN)C(=O)NCc1c(F)c(F)c(C(=N)N)c(F)c1F)C(C)C	240 nM	600 nM	2	69000 nM	230000 nM	–
